From ChEMBL document CHEMBL1123129, “Hypolipidemic activity of indan-1,3-dione derivatives in rodents” (J Med Chem, 1985) come the findings set out here.

Structures are written as SMILES.

Data set [1] deals with Rattus norvegicus. The experiment in a line: Compound was evaluated for the hypolipidemic activity at 20 mg/kg per day orally for 14 days on neutral lipids content in rat small intestine. In kind it is functional. The conditions noted are these: route oral. In outline: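 Male Sprague–Dawley rats were dosed orally for 14 days. Liver, small intestine and a 24-h fecal collection were lipid-extracted. Extracts were assayed for cholesterol (modified Liebermann–Burchard), triglyceride (enzymatic kit), neutral lipids, phospholipids and protein. Values are % of 1% CMC vehicle control, mean ± SD, N = 6.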

The target in data set [2] is Cholesterol 7-alpha-hydroxylase (Cytochrome P450 7A1) (Mus musculus, UniProt Q64505). The experiment in a line: In vitro percent Cholesterol 7-alpha-hydroxylase activity in mouse CF1 liver microsomes at 50 uM. To be noted: read-out: Control. Also on record: species or system Microsome. In outline:
(§1)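 Mouse liver enzymes assayed in vitro on 10% homogenates of CF1 male mouse liver, with test drug added at 50–200 μM. Each enzyme follows a published procedure. Protein is measured by Lowry. Activity is given as % of untreated control (X ± SD, N = 6).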
(Liver microsomes are vesicles of endoplasmic reticulum, rich in cytochrome P450 enzymes.)

Data set [3] is filed under the species Mus musculus. The experiment in a line: In Vitro evaluation for the CF1 liver enzyme activity on Hepatic lipoprotein lipase at concentration 100 uM. In kind it is functional. In outline: as §1
Data set [4] concerns the target T1, Sterol O-acyltransferase 1 (Mus musculus) (UniProt Q61263).
T1 sequence (whole entry): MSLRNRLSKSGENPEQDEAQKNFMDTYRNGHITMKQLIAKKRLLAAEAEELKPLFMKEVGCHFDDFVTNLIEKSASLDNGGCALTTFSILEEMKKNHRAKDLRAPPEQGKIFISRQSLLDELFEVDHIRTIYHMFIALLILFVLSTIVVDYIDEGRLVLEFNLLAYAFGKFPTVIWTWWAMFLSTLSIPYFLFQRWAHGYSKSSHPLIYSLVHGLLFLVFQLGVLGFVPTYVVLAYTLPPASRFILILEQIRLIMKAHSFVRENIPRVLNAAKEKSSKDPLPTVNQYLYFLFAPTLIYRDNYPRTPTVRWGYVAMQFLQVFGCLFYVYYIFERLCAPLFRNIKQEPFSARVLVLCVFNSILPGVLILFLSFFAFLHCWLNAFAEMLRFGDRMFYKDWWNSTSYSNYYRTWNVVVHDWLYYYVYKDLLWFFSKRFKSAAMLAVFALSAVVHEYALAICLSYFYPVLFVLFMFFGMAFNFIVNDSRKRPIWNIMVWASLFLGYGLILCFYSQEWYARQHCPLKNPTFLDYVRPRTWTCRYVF
The experiment in a line: In Vivo effect for the hypolipidemic activity on Acyl-COA cholesterol acyltransferase in CF1 mice after 16 days of oral administration at a dose of 40 mg/kg. Type of data set: functional, organism-based. Also on record: dose 40 mg/kg. Summed up: (§2)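 CF1 male mice are dosed orally at 10–60 mg/kg per day for 16 days, with 1% CMC as the control vehicle. Liver is homogenized at 10% in 0.25 M sucrose + 0.001 M EDTA, pH 7.2. Enzymes are assayed by literature methods, with Lowry protein. Activity is given as % of control (X ± SD, N = 6), with p from Student's t test.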

Data set [5] relates to Mus musculus. The data set can be described thus: Compound was evaluated for the hypolipidemic activity in CF1 male mice at a dose of 10 mg/kg orally for Serum triglyceride at 16th day. Type of data set: functional. To be noted: route oral. Summed up:
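CF1 male mice received the agent orally in 1% CMC at 10–60 mg/kg per day. Tail-vein blood was taken on days 9 and 16. Serum cholesterol was measured by modified Liebermann–Burchard on duplicate 25-µL samples, and serum triglyceride on day 16 in duplicate 50-µL samples. Values are % of vehicle control, mean ± SD, N = 6; Student's t test.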

The subject of data set [6] is Rattus norvegicus. The experiment in a line: Compound was evaluated for the hypolipidemic activity at 20 mg/kg per day orally for 14 days on triglycerides content in rat VLDL. To be noted: route oral. Type of data set: functional. Summed up: (§3)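 Male Sprague–Dawley rats (~300 g) were dosed orally each day. Blood was drawn from the abdominal vein. Lipoprotein fractions (chylomicron, VLDL, LDL, HDL) were separated by the Hatch–Lees and Havel methods. Each fraction was assayed for cholesterol, triglyceride (enzymatic kit), neutral lipids, phospholipids and Lowry protein. Values are % of 1% CMC vehicle control, N = 6.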

Data set [7] concerns Rattus norvegicus. The data set can be described thus: Compound was evaluated for the hypolipidemic activity at 20 mg/kg per day orally for 14 days on cholesterol content in rat lipoprotein chylomicron. To be noted: route oral. In kind it is functional. Summed up:
as §3

In data set [8] the target is Acetyl-CoA carboxylase 1 (Mus musculus) (UniProt Q5SWU9). The experiment in a line: In Vivo effect for the hypolipidemic activity on Acetyl-CoA carboxylase in CF1 mice after 16 days administered orally at a dose of 20 mg/kg. Also on record: dose 20 mg/kg. In kind it is functional, organism-based. Summed up: as §2
Data set [9] deals with T2, ATP-citrate synthase (Mus musculus) (UniProt Q91V92).
T2 sequence (whole entry): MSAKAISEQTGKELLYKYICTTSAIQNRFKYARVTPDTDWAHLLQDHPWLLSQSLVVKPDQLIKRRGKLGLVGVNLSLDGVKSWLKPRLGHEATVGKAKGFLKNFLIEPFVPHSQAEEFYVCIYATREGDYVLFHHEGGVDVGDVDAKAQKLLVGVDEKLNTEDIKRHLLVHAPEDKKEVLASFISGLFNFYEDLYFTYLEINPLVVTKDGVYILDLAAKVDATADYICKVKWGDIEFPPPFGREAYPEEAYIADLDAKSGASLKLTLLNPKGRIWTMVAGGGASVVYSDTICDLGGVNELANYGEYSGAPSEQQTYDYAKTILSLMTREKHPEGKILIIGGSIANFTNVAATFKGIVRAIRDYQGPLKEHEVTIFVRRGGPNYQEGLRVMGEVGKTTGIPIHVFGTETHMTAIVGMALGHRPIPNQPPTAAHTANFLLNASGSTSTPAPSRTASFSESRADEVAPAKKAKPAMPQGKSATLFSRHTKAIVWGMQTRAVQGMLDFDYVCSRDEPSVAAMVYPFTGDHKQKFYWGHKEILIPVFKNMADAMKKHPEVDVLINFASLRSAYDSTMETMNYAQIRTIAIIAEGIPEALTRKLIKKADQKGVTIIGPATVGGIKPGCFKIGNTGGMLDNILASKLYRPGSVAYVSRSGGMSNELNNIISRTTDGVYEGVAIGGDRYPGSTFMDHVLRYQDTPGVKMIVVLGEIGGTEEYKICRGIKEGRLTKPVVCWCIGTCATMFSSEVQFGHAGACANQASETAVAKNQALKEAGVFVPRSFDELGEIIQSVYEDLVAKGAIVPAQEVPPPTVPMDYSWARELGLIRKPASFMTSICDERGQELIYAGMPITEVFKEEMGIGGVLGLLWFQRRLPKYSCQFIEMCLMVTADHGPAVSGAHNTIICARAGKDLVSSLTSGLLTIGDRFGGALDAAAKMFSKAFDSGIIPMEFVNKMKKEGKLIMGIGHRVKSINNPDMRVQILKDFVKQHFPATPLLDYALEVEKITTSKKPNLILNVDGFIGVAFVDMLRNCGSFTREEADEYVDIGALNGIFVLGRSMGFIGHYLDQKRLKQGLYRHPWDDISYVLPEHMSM
The data set can be described thus: In Vivo effect for the hypolipidemic activity on ATP-Citrate Lyase in CF1 mice after 16 days of oral administration at a dose of 10 mg/kg. Type of data set: organism-based. Set-up: dose 10 mg/kg. In outline:
as §2

Sequence of Cholesterol 7-alpha-hydroxylase (Cytochrome P450 7A1) (Q64505 whole entry): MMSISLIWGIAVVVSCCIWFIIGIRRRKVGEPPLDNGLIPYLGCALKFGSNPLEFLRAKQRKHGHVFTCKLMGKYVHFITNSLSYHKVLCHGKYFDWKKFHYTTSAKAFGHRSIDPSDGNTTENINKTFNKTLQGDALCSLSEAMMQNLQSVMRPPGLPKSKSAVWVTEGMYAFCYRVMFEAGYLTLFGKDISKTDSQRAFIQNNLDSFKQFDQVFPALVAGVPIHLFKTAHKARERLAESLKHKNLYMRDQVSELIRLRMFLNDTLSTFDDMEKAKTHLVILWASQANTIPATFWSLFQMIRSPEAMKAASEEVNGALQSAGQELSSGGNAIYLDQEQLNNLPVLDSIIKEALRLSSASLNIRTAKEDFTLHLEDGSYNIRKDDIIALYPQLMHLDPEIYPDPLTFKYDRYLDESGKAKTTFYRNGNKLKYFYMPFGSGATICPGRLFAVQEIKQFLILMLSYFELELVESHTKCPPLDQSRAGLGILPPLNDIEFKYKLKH

Regarding `COc1ccc(C2C(=O)c3ccccc3C2=O)cc1` [ANISINDIONE], the Control with Rattus norvegicus [1] is 95%; in the data set listed under Mus musculus [3] it was 94%; in [4], 42%; in the data set on Mus musculus [5] it was 64%; in the data set on Rattus norvegicus [6], 72%; with Rattus norvegicus [7], 96%. In addition, the Control in [8] was 107%; in [9], 70%. The activity at 50 µM in [2] is 106%.
